Results: publication PMC11995402 (ACS infectious diseases, 2025)
Converted amounts (≈) assume the structure as drawn. Like-named read-outs stand apart in the source and are kept apart here.

Key:
T. muris [1] = assay: adult whipworm whole-worm motility inhibition assay; type: cell-based, Trichuris muris; conditions: for IC50: motility
A. ceylanicum [2] = assay: adult hookworm whole-worm motility inhibition assay; type: cell-based, Ancylostoma ceylanicum; conditions: motility
PIM-3 = PIM-3 (Homo sapiens, UniProt Q86V86); assay: SelectScreen kinase panel, PIM-3; type: biochemical; conditions: 500 nM
AAK1 = AAK1 (Homo sapiens, UniProt Q2M2I8); assay: SelectScreen kinase panel, AAK1; type: biochemical; conditions: 500 nM
AAK1, sequence (Q2M2I8 whole entry): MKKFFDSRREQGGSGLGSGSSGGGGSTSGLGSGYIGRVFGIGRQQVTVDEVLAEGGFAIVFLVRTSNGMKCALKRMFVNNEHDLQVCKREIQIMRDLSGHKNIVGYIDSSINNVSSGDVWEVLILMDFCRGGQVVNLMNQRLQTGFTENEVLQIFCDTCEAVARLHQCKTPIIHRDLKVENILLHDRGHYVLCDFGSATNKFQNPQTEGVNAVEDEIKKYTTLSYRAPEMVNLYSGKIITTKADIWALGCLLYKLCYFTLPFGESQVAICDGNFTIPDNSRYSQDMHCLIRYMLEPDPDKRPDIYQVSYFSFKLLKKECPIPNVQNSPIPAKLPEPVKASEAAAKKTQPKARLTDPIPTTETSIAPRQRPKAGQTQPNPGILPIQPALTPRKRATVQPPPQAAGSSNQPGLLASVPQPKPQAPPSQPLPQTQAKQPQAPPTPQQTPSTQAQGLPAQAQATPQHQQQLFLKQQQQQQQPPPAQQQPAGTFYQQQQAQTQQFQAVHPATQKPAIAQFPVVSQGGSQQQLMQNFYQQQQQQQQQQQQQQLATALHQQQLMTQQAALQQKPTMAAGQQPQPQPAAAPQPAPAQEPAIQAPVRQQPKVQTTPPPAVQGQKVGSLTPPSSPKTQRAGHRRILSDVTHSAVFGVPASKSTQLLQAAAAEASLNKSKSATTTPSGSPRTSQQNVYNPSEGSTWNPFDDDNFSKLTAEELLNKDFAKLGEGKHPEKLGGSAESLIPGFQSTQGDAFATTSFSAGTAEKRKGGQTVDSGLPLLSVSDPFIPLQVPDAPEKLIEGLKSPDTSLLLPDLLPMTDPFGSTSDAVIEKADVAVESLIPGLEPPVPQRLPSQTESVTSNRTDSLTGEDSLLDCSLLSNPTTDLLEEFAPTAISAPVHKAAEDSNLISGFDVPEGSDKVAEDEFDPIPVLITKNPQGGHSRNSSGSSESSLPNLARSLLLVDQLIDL

MYLK4 = target: T1, MYLK4 (Homo sapiens, UniProt Q86YV6); assay: SelectScreen kinase panel, MYLK4; type: biochemical; conditions: 500 nM
T1 sequence (Q86YV6 1-388): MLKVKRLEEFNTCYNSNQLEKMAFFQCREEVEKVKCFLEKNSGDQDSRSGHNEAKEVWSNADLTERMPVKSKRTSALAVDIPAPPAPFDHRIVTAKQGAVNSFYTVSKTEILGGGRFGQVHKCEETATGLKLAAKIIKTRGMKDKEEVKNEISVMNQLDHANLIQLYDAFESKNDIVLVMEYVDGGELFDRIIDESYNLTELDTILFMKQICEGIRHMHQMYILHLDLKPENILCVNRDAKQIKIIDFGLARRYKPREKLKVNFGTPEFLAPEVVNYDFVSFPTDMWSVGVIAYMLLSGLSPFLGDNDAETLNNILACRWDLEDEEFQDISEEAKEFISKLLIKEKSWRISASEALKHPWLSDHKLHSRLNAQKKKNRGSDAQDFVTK

STK17A = target: T2, STK17A (Homo sapiens, UniProt Q9UEE5); assay: SelectScreen kinase panel, STK17A; type: biochemical; conditions: 500 nM
T2 sequence (Q9UEE5 1-414): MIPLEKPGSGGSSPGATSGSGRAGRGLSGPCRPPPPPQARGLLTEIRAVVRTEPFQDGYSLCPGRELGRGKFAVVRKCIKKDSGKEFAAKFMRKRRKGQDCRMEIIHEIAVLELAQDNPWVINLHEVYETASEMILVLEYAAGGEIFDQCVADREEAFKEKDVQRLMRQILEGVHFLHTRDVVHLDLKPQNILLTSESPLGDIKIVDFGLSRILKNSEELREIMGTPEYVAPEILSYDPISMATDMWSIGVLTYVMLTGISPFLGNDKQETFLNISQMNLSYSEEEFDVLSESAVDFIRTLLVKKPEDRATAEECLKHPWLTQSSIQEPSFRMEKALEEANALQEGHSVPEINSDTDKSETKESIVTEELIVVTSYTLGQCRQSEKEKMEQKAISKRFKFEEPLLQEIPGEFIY

GSG2 (haspin) = target: T3, GSG2 (haspin) (Homo sapiens, UniProt Q8TF76); assay: SelectScreen kinase panel, GSG2; type: biochemical; conditions: 500 nM
T3 sequence (Q8TF76 1-798): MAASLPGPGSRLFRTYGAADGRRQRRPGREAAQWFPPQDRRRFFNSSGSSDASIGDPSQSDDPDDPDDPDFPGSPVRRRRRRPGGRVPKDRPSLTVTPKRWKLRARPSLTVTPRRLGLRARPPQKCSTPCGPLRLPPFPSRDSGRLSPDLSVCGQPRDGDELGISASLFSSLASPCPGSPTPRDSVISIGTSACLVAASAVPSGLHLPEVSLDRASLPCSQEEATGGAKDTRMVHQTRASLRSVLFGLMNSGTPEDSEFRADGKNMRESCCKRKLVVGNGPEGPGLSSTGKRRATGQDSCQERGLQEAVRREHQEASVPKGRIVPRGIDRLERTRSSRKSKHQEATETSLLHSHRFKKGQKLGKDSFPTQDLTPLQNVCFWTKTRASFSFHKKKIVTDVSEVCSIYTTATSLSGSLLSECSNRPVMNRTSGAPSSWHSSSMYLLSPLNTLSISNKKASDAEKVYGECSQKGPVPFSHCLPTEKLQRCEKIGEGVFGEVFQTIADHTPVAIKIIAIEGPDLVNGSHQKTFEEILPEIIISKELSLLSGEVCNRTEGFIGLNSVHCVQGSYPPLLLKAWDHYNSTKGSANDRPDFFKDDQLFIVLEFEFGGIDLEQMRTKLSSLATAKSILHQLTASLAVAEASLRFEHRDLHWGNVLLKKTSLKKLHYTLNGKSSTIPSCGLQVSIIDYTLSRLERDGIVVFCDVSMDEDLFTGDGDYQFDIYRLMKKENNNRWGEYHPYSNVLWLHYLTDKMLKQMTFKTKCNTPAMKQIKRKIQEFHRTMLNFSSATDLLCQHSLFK

MAPK15 (ERK7) = target: T4, MAPK15 (ERK7) (Homo sapiens, UniProt Q8TD08); assay: SelectScreen kinase panel, MAPK15; type: biochemical; conditions: 500 nM
T4 sequence (Q8TD08 1-544): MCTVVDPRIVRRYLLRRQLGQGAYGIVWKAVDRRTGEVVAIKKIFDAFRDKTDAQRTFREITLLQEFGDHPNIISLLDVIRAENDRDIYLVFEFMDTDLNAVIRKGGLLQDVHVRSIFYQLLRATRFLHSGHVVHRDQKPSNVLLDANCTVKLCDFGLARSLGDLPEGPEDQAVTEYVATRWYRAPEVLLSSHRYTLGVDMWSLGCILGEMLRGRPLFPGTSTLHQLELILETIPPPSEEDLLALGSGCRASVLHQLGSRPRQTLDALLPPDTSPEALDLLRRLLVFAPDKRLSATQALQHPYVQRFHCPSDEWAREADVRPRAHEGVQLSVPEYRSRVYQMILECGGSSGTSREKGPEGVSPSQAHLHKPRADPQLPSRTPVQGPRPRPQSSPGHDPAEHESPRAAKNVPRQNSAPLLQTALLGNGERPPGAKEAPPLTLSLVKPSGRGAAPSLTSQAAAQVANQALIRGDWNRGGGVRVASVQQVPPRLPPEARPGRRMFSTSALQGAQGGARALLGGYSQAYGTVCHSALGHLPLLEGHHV

[3] = kinetic solubility in simulated gastric and intestinal fluid; type: physicochemical
T. muris [4] = system: T. muris; design: species or system mice; conditions: mouse, in vivo, po, 100 mg/kg/day
A. ceylanicum [5] = assay: in vivo efficacy in A. ceylanicum-infected hamsters; conditions: 100 mg/kg/day for three days, oral
whipworms = assay: whipworm motility recovery after drug removal; type: cell-based; conditions: 60 μM for 24 h, motility recorded 4 and 24 h after removal
Outline: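 Adult T. muris harvested 35 days post-inoculation from Stat6−/− mice, one worm per well in RPMI 1640 (pH 7.2) with 5% FBS, penicillin, streptomycin and amphotericin, at 37 °C and 5% CO2. Worms were exposed to test compound for 24 h, washed, and moved to fresh drug-free medium. Motility inhibition was scored relative to DMSO (0%) after exposure and again 4 and 24 h later.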

MDR1-MDCK II cells = conditions: MDCK-MDR1
HepG2 cells = assay: HepG2 MTT viability assay; conditions: read-out: HEPG2 cells CC50 μM (95% CI) 24 h; MTT viability, 24 h

Compound: CN1CCCN(C(=O)c2cccc(-c3ccc(/C=C4/C(=O)Nc5ccc(Cl)cc54)o3)c2)CC1 [CX-6258]
- worm motility inhibition (in words) (T. muris [1]; adult T. muris, 30 μM (Figure 1)): excellent inhibition
- motility inhibition (T. muris [1]; adult T. muris, 30 μM, relative to DMSO controls): 100%
- IC50 (T. muris [1]; read-out: T. muris IC50 μM (95% CI) 24 h, 24 h): 17.8 µM
- IC50 (T. muris [1]; read-out: T. muris IC50 μM (95% CI) 48 h, 48 h): 14.7 µM
- IC50 (A. ceylanicum [2]; read-out: A. ceylanicum IC50 μM (95% CI) 24 h, 24 h): 31.6 µM
- IC50 (A. ceylanicum [2]; read-out: A. ceylanicum IC50 μM (95% CI) 48 h, 48 h): 5.5 µM
- kinase inhibition PIM-3 (PIM-3): over 80%
- kinase inhibition AAK1 (AAK1): over 80%
- kinase inhibition MYLK4 (MYLK4): over 80%
- kinase inhibition STK17A (STK17A): over 80%
- kinase inhibition GSG2 (haspin) (GSG2 (haspin)): over 80%
- kinase inhibition MAPK15 (ERK7) (MAPK15 (ERK7)): over 80%
- kinetic solubility μM ([3]; SGF (pH = 1.2)): 151 µM (≈ 69.8 µg/mL)
- kinetic solubility μg/mL ([3]; SGF (pH = 1.2)): 69.7 µg/mL (≈ 151 µM)
- times more soluble in SGF than in SIF ([3]; SGF pH 1.2 versus SIF pH 6.8): approximately 30 times
- kinetic solubility μM ([3]; SIF (pH = 6.8)): 5.05 µM (≈ 2.33 µg/mL)
- kinetic solubility μg/mL ([3]; SIF (pH = 6.8)): 2.33 µg/mL (≈ 5.04 µM)
- health, vitality and body weight of treated animals (T. muris [4]): did not affect the visually observed health and vitality of treated animals, nor were any changes in body weight
- reduction of egg number or worm burden (in words) (A. ceylanicum [5]): did not reduce egg number or worm burden
- recovery of whipworm motility after removing the drug (whipworms): no recovery in whipworm motility
- Rank Papp (MDR1-MDCK II cells): low
- mean Papp A to B (MDR1-MDCK II cells): 0.049 10^−6 cm/s
- mean Papp B to A (MDR1-MDCK II cells): 0.0897 10^−6 cm/s
- mean solution recovery % A to B (MDR1-MDCK II cells): 5.4%
- mean solution recovery % B to A (MDR1-MDCK II cells): 20.2%
- CC50 (HepG2 cells): 37.5 µM
